Tb MetRS inh = Trypanosoma brucei MetRS inhibition; purified T. brucei MetRS, ATP depletion, Kinase-Glo luminescence; inhibition, % at 11.9 µM; 360,000 tested, 0.4% active; AID 624268;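 active = inhibition above a per-plate cutoff of the control wells' mean inhibition plus 3 SD, cut at about 5.5% in these data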;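 note: 0% = DMSO wells median and 100% = median of wells with control inhibitor compound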
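Material: parasite MetRS enzyme / Replication: singlicate, one well per compound / Signal: luminescence of leftover ATP / Schedule: 2 h aminoacylation at 25 °C after 15 min preincubation / Medium: HEPES-MgCl2-KCl buffer plus DTT, spermine, BSA, pyrophosphatase / Doses: 11.9 µM single point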
ADAM17 inh = ADAM17 inhibition, QFRET primary screen. recombinant ADAM17, EDANS/DABCYL FRET peptide cleavage. 370,000 tested, 0.83% active. inhibition, % at 6.95 µM. P78536;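 active = inhibition above the mean of compounds lying between control limits plus 3 SD, set per campaign, cut at about 8.5% in these data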;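 note: 0% = DMSO-only wells as the low control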
Target sequence (P78536 215-824 limits assumed): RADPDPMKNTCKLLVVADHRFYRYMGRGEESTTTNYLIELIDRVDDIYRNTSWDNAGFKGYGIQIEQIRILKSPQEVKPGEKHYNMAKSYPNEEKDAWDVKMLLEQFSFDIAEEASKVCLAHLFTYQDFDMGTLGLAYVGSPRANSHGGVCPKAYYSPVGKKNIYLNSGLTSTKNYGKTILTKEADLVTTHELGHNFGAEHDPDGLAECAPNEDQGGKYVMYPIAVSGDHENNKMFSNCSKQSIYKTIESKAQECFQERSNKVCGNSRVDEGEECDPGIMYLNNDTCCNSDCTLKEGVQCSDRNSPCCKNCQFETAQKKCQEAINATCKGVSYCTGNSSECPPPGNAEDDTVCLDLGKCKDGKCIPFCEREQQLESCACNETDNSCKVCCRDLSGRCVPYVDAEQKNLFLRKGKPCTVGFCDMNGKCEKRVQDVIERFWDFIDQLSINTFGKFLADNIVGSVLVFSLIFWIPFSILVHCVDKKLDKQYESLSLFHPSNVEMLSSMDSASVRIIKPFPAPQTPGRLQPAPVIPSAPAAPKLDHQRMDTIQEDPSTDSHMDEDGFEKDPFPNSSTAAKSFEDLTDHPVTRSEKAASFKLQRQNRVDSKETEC
ADAM10 inh = inhibitors of human ADAM10. inhibition, % at 7 µM. AID 720582. recombinant ADAM10, EDANS/DABCYL FRET peptide cleavage, 3 h. O14672. 370,000 tested, 0.62% active;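 active = inhibition above a per-campaign cutoff equal to the mean of compounds falling between control-based bounds plus 3 SD, cut at about 20% in these data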;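 note: 0% = DMSO wells while the 100% control is not disclosed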
PLCg1 inh = inhibitors of human phospholipase C gamma1. purified PLC-gamma1, fluorogenic substrate, fluorescence. inhibition, % at 12.2 µM. 370,000 tested, 0.84% active; in the data active = inhibition above about 9.5%
PLCb3 inh = blocks human PLC-beta3 enzyme activity; Q01970; Purified PLC-beta3, fluorogenic substrate, fluorescence; inhibition, % at 12.2 µM; 370,000 tested, 0.18% active;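 note: 0% = median of compound wells on plate and 100% = full blocker control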
ADAM10 confirm = confirmation of inhibitors of human ADAM10. shares compounds with ADAM10 inh. ADAM10 QFRET peptide cleavage, EDANS fluorescence. inhibition, % at 6.95 µM. 2,100 tested, 1% active. AID 743208;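 active = inhibition above about 20% chosen separately for each screening run, limit read from the data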;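 note: 0% = DMSO wells and 100% = marimastat wells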
ADAM17 counter = inhibits human ADAM17 in ADAM10 exosite counter-screen; shares compounds with ADAM10 inh; ADAM17 QFRET peptide cleavage, EDANS fluorescence; inhibition, % at 6.95 µM; 2,100 tested, 0.5% active; AID 743214;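 active = mean triplicate inhibition above the solvent-only control wells' mean plus 3 SD, cut at about 12% in these data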;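 note: 0% = DMSO wells and 100% = marimastat wells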
ADAM10 counter = counter-screen for ADAM17 exosite inhibitors: inhibitors of human ADAM10; shares compounds with ADAM17 inh; recombinant ADAM10, EDANS/DABCYL FRET peptide cleavage, 3 h; inhibition, % at 6.95 µM; 2,900 tested, 47% active;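 active = mean inhibition over the triplicate runs exceeds the activity threshold set in the earlier primary screen, cut at about 20% in these data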;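 note: 0% = DMSO wells and 100% = marimastat wells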
ADAM17 confirm = human ADAM17 inhibition, confirmation; shares compounds with ADAM17 inh; recombinant ADAM17, EDANS/DABCYL QFRET peptide cleavage; inhibition, % at 6.95 µM; 2,900 tested, 65% active; AID 743257;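 active = mean inhibition across replicates above the hit cutoff set in the primary screen, cut at about 8.5% in these data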;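 note: 0% = DMSO wells and 100% = marimastat wells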
PLCg1 ctr = PLC-gamma1 inhibition, counter-screen for PLC-beta3 hits | shares compounds with PLCg1 inh | purified PLC-gamma1, fluorogenic substrate, fluorescence | inhibition, % at 12.3 µM | 3,300 tested, 3.1% active; in the data active = inhibition above about 9.5%
PLCbeta3 conf = confirmation of human PLC-beta3 inhibitors; shares compounds with PLCg1 inh; purified PLC-beta3, fluorogenic substrate fluorescence; inhibition, % at 12.3 µM; 3,300 tested, 1% active
* hit, by the source's call; nt = not tested or not shown. Compounds with a hit are over-represented: about 2.3% of the library has one in this group of screens. Cut-off read from the data, not from the text of the source, unless noted: active = inhibition above about 11%; inactive = the rest.

SMILES	Tb MetRS inh	ADAM17 inh	ADAM10 inh	PLCg1 inh	PLCb3 inh	ADAM10 confirm	ADAM17 counter	ADAM10 counter	ADAM17 confirm	others
CCCCCCC(C)(C)c1ccc([C@@H]2C[C@H](O)CC[C@H]2CCCO)c(O)c1	-1	6	27*	2	3	5	1	nt	nt
CC(C)CCP(=O)(O)O	nt	-1	-2	3	3	nt	nt	nt	nt
COc1ccc(C(=O)Nc2cccc(S(=O)(=O)NCc3ccco3)c2)cc1	0	8.7*	11	2	-3	nt	nt	23*	15*
COc1ccc(NP(=O)(Oc2ccc(Cl)cc2)Oc2ccc(Cl)cc2)cc1OC	-1	12*	23*	3	4	9	4	41*	17*
O=C(CN1C(=O)[C@@H](Cc2ccc(O)cc2)N=C(c2ccccc2)c2ccccc21)NC1CCCCC1	nt	1	3	3	2	nt	nt	nt	nt
COc1ccc(S(=O)(=O)NC(CC(=O)N2CCC3(CC2)OCCO3)c2ccco2)cc1 (stereo unspecified)	-1	-1	12	3	3	nt	nt	nt	nt
CC1=CC(C)CC(C)OC(=O)CC(c2ccc(O)cc2)NC(=O)C(Cc2c(Br)[nH]c3ccccc23)N(C)C(=O)C(C)NC(=O)C(C)C1 (stereo unspecified)	0	8.9*	25*	2	6	2	1	30*	18*
O=c1[nH]c2ccccc2n1C1CCN(C(c2cccs2)c2nnnn2Cc2ccccc2)CC1 (stereo unspecified)	0	11*	13	3	3	nt	nt	38*	18*
C[C@H](NC(=O)OCc1ccccc1)C(=O)NC(Cc1ccccc1)P(=O)(Oc1ccccc1)Oc1ccccc1 (stereo partly specified)	nt	3	13	1	2	nt	nt	nt	nt
COC(=O)C1=C(c2ccccc2OCc2ccccc2)C[C@@H]2CC[C@H]1N2C(=O)NCc1ccc(F)cc1	0	-1	12	-1	0	nt	nt	nt	nt
COC(=O)C1=C(c2cccc(OCc3ccccc3)c2)C[C@@H]2CC[C@H]1N2C(=O)NCc1ccc([N+](=O)[O-])cc1	0	7	26*	-1	4	9	2	nt	nt
COc1ccc(C(c2nnnn2Cc2ccccc2)N2CCC(n3c(=O)[nH]c4ccccc43)CC2)cc1 (stereo unspecified)	1	-1	0	0	0	nt	nt	nt	nt
CC(C)C[C@H]1N=C(c2ccccc2)c2ccccc2N(CC(=O)NC(C)(C)C)C1=O	nt	-2	0	1	5	nt	nt	nt	nt
COc1ccc(OC)c(NP(=O)(Oc2ccccc2)Oc2ccccc2)c1	0	10*	32*	11*	-1	0	1	8	6	PLCg1 ctr=-1;PLCbeta3 conf=1
c1ccc(-c2nc3ccccc3nc2-c2ccc(CN3CCC(n4nnc5ccccc54)CC3)cc2)cc1	nt	-22	-92	-43	-63	nt	nt	nt	nt
COc1ccc(-n2nnnc2C(c2cc3ccccc3o2)N2CCC(n3c(=O)[nH]c4ccccc43)CC2)cc1 (stereo unspecified)	-1	9.6*	18	-1	-7	nt	nt	28*	13*
Oc1ccc(O)c2c1C1(Cl)C(Cl)=C(Cl)C2(Cl)C1(Cl)Cl	0	15*	41*	3	1	5	2	29*	14*
CCCCN1CCN(C(=O)COc2cc(=O)n(C)c3ccccc23)CC1	nt	-3	-2	-2	0	nt	nt	nt	nt
COC(=O)C1=C(c2ccccc2OCc2ccccc2)C[C@@H]2CC[C@H]1N2C(=O)NCc1ccc(C(C)(C)C)cc1	0	4	25*	1	2	11	3	nt	nt
COCCNC(=O)N1[C@H]2CC[C@@H]1C(C(=O)OC)=C(c1ccc(-c3ccccc3)c(F)c1)C2	0	-3	-4	-1	0	nt	nt	nt	nt
CCC(c1nnnn1-c1ccc(OC)cc1)N1CCC2(CC1)C(=O)NCN2c1ccccc1 (stereo unspecified)	0	-1	-4	-3	-1	nt	nt	nt	nt
COC(=O)c1ccc(NC(=O)CSc2nc3ccc(N4C(=O)C5C6C=CC(C6)C5C4=O)cc3s2)cc1 (stereo unspecified)	1	7	25*	5	3	5	2	nt	nt
COc1ccc(-n2nnnc2C(CCc2ccccc2)N2CCC3(CC2)C(=O)NCN3c2ccccc2)cc1 (stereo unspecified)	0	12*	28*	-4	-2	10	3	33*	18*
CC(C)c1ccc(C(c2c(O)c3ccccc3oc2=O)c2c(O)c3ccccc3oc2=O)cc1	0	9.6*	23*	-17	-30	8	1	34*	23*
CC(NC(=O)OC1CC2CCC1(C)C2(C)C)P(=O)(Oc1ccccc1)Oc1ccccc1 (stereo unspecified)	nt	-2	-1	3	2	nt	nt	nt	nt
SMILES	Tb MetRS inh	ADAM17 inh	ADAM10 inh	PLCg1 inh	PLCb3 inh	ADAM10 confirm	ADAM17 counter	ADAM10 counter	ADAM17 confirm	others
CCOC(=O)CC[C@@H]1CC[C@]2(CCCN(Cc3cccnc3)C2)O1	nt	-4	-5	0	0	nt	nt	nt	nt
Cc1c(P(=S)(c2ccccc2)c2ccccc2)c2ccccc2n1C	nt	-3	-5	0	1	nt	nt	nt	nt
CCCC/C(C)=C/[C@@H](NP(=O)(c1ccccc1)c1ccccc1)c1ccccc1	0	9	20*	2	1	7	2	nt	nt
Cc1cc(N2CCNC[C@H]2C)ccc1N1CC[C@H](O)C1	nt	-2	-9	0	-3	nt	nt	nt	nt
COP(=O)(OC)C(C)NC(=O)OCc1ccccc1 (stereo unspecified)	nt	-5	-4	1	2	nt	nt	nt	nt
COC(=O)C1=C(c2ccc(-c3ccccc3)c(F)c2)C[C@@H]2CC[C@H]1N2C(=O)NCCOc1ccccc1	0	18*	38*	10*	2	5	2	38*	19*	PLCg1 ctr=-1;PLCbeta3 conf=0
O=c1[nH]c2ccccc2n1C1CCN(C(c2ccccc2OC(F)(F)F)c2nnnn2Cc2ccccc2)CC1 (stereo unspecified)	0	12*	13	1	-8	nt	nt	42*	20*

Screening data deposited in PubChem BioAssay by The Scripps Research Institute Molecular Screening Center.
